Assays:
[1] = system: A549; assay: Cytotoxicity against human A549 cells by MTT assay; format: functional, cell-based
In short: (§1)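 Panel of human tumour lines: A549 lung adenocarcinoma, BGC-823 stomach cancer, MCF-7 breast cancer, Bel7402 hepatoma and HCT-8 colon cancer. Activity reported as IC50 in μg/mL.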

[2] = system: BGC-823; assay: Cytotoxicity against human BGC823 cells by MTT assay; format: functional, cell-based; in short: as §1
[3] = system: MCF7; assay: Cytotoxicity against human MCF7 cells by MTT assay; format: functional, cell-based; in short: as §1
[4] = system: Bel-7402; assay: Cytotoxicity against human Bel7402 cells by MTT assay; format: functional, cell-based; in short: as §1
[5] = system: HCT-8; assay: Cytotoxicity against human HCT8 cells by MTT assay; format: functional, cell-based; in short: as §1
[6] = system: Staphylococcus aureus; assay: Antimicrobial activity against Staphylococcus aureus; format: functional
In short: (§2)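 Whole-organism tests on S. aureus, E. coli and the yeast C. albicans. Potency reported as MIC50 in μg/mL.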

[7] = system: Escherichia coli; assay: Antimicrobial activity against Escherichia coli; format: functional; in short: as §2
[8] = system: Candida albicans; assay: Antimicrobial activity against Candida albicans; format: functional; in short: as §2

| SMILES | MIC [6] [µg/mL] | MIC [7] [µg/mL] | MIC [8] [µg/mL] | IC50 [1] [µg/mL] | IC50 [2] [µg/mL] | IC50 [3] [µg/mL] | IC50 [4] [µg/mL] | IC50 [5] [µg/mL] |
| --- | --- | --- | --- | --- | --- | --- | --- | --- |
| CC(=O)/C=C/c1cc(O)c(O)c(Br)c1Br | – | – | – | > 10 | > 10 | > 10 | > 10 | > 10 |
| COC(=O)C(Cc1cc(O)c(O)c(Br)c1Br)c1cc(O)c(OC)c(Br)c1 (configuration not stated) | – | – | – | > 10 | > 10 | > 10 | > 10 | > 10 |
| C[S+]([O-])Cc1cc(O)c(O)c(Br)c1Br (configuration not stated) | > 100 | > 100 | > 100 | > 10 | > 10 | > 10 | > 10 | > 10 |

Second part, led by results:

| MIC [6] [µg/mL] | MIC [7] [µg/mL] | MIC [8] [µg/mL] | SMILES | IC50 [1] [µg/mL] | IC50 [2] [µg/mL] | IC50 [3] [µg/mL] | IC50 [4] [µg/mL] | IC50 [5] [µg/mL] |
| --- | --- | --- | --- | --- | --- | --- | --- | --- |
| > 100 | > 100 | > 100 | COC(=O)Cc1cc(O)c(OC)c(Br)c1 | > 10 | > 10 | > 10 | > 10 | > 10 |
| > 100 | > 100 | > 100 | COc1c(O)cc(C(Cc2cc(O)c(O)c(Br)c2Br)C(=O)O)cc1Br (configuration not stated) | > 10 | > 10 | > 10 | > 10 | > 10 |
| > 100 | > 100 | > 100 | COc1c(O)cc(C(=O)O)cc1Br | > 10 | > 10 | > 10 | > 10 | > 10 |
